Experimental data from PubChem BioAssay.
Records with an inconclusive call do not appear.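 The calls were made as follows, unless noted: active = cell viability at or below a set limit in both duplicate runs, the limit being the all-compound median minus 4 SD (cut at about 23% in these data, passing the limit was not always enough); inconclusive = no clear call, values can overlap the other calls; inactive = the rest.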

What was measured:
[1] = OD615 S. cerevisiae growth inhibition, permissive medium, pilot counter-assay, permissive growth control for S. cerevisiae lifespan shortening project (AID 705;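 active = growth inhibition above 25% in both replicates, a cutoff set 3 SD above the mean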); conditions: OD615, 24 h, at 10 µM, stronger effect = higher value
How it was run: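 assay system = Saccharomyces cerevisiae strain carrying genetically modified DeaD replicative-lifespan system | medium = SC raffinose/galactose permissive medium | dosing = 10 µM single dose, 0.25% DMSO | schedule = 24 h compound exposure at 30 °C after 4 h pre-growth | measured by = OD at 615 nm | read-out basis = growth inhibition from lowered OD615 after 24 h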

[2] = Restrictive medium S. cerevisiae growth inhibition, OD615, pilot screen of yeast lifespan reduction project, restrictive growth control (AID 706;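 active = growth inhibition above a set limit, 3 SD over mean compound inhibition, in both replicates, cut at about 43% in these data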;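 also: modified DeaD lifespan yeast strain shifted to restrictive glucose medium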); conditions: OD615, 48 h, at 10 µM, stronger effect = higher value
How it was run: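 Buffer or medium: CSMM-D glucose medium. Material: genetically modified Saccharomyces cerevisiae, DeaD replicative lifespan assay strain. Times: 48 h compound exposure at 30 °C. Measured by: optical density at 615 nm.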

[3] = viability gain of MRP-1-high H69AR cells under doxorubicin, pilot screen, MRP-1 activator project, CellTiter-Glo, duplicate (AID 807;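 active = viability increase at or above a cutoff of the median across tested compounds plus 3 SD, cut at about 8.5% in these data, passing the limit was not always enough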;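 also: compound pretreatment 18-22 h then 72 h combined with doxorubicin; 0% = doxorubicin alone and 100% = vehicle without doxorubicin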); conditions: H69AR viability with doxorubicin, CellTiter-Glo luminescence; at 10 µM; stronger effect = higher value
[4] = growth suppression of beta-catenin knockout HCT116, pilot screen, human colon tumor cells (AID 823); conditions: CellTiter-Glo, 60 h, at 10 µM, stronger effect = lower value;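 also: 0% = wells killed by 20 µM Hyamine and 100% = untreated DMSO cell wells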
[5] = growth suppression of PTEN-deleted HCT116, pilot screen, cell-based, HCT116 clonal line, CellTiter-Glo (AID 824;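 active = viability at or below 27.92% in each of two runs, the all-compound median minus 4 SD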;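 also: 0% = 20 µM Hyamine control and 100% = vehicle cell control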); conditions: 60 h, at 10 µM, stronger effect = lower value
[6] = inhibitors of the yeast RAM network, pilot screen, dse1pr::URA3 reporter, 5-FOA selection (AID 869;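 active = inhibition over a set limit, the all-compound mean plus 3 SD, in both replicate runs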;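 also: 0% = DMSO wells with no growth and 100% = 10 µM 1-NA-PP1 with full growth; RAM network block rescues cells from 5-FOA so hits raise OD615 growth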); conditions: S. cerevisiae dse1pr::URA3 5-FOA growth, OD615, 2 d; at 10 µM; stronger effect = higher value; strain carries analog-sensitive mutant Cbk1 kinase
[7] = RAM signaling pathway blockade in yeast – S. cerevisiae, Pdr1DBD-CYC8 efflux-inhibited sensitized strain, primary screen (AID 1298;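 active = RAM network inhibition above 8.4% in each of two replicates, 3 SD over the compound average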;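 also: 0% = DMSO untreated cells without growth and 100% = 10 µM 1-NA-PP1 full growth; higher means more yeast growth rescued from 5-FOA killing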); conditions: S. cerevisiae cbk1-as DSE1-URA3 strain, 5-FOA growth OD615, 2 d; at 50 µM; stronger effect = higher value

O=C(Nc1ccc(N2CCOCC2)c(Cl)c1)C1CCCCC1
inactive: growth inhibition [1] 1.5% | growth inhibition [2] 4.29% | viability increase [3] -2.1% | viability [4] 97.6% | viability [5] 94.8% | inhibition [6] 0.18% | RAM network inhibition [7] 3.22%

O=C(NCCCN1CCCCC1)c1ccc2c(=O)n(CCc3ccccc3)c(=O)[nH]c2c1
inactive: growth inhibition [1] -7.09% | growth inhibition [2] -6.43% | viability increase [3] -3.27% | viability [4] 77.3% | viability [5] 83% | inhibition [6] 0.675% | RAM network inhibition [7] 8.53%

CCCc1nc(C)c(-c2ccc(OC)c(OC)c2)c(=O)[nH]1
inactive: growth inhibition [1] -17.9% | growth inhibition [2] -15.2% | viability increase [3] -0.18% | viability [4] 101% | viability [5] 95.3% | inhibition [6] 2.53% | RAM network inhibition [7] 0.84%

O=C(Cn1cc2c(n1)CCCC2)NCc1cccs1
inactive: growth inhibition [1] -4.03% | growth inhibition [2] -3.48% | viability increase [3] -0.37% | viability [4] 105% | viability [5] 93% | inhibition [6] 1.2% | RAM network inhibition [7] 0.81%

COc1ccccc1NC(=O)c1c(NC(=O)c2ccco2)sc2c1CCC2
inactive: growth inhibition [1] -9.49% | growth inhibition [2] -18.1% | viability increase [3] -2.92% | viability [4] 80.2% | viability [5] 72% | inhibition [6] 2.31% | RAM network inhibition [7] 2.6%

N#CC1=C(SCc2ccccc2)NC(=O)CC1c1ccc(O)cc1 (stereo not given)
inactive: growth inhibition [1] -12.2% | growth inhibition [2] -15.2% | viability increase [3] -2.66% | viability [4] 98.2% | viability [5] 96.6% | inhibition [6] 0.67% | RAM network inhibition [7] 1.25%

CCCCCSc1nc2c(c(=O)[nH]c(=O)n2C)n1C
inactive: growth inhibition [1] -12.6% | growth inhibition [2] -5.52% | viability increase [3] -2.27% | viability [4] 90.3% | viability [5] 79.6% | inhibition [6] 2.1% | RAM network inhibition [7] 0.68%

COC(=O)C1CCN(C(c2cc(OC)c(OC)c(OC)c2)c2sc3nc(C)nn3c2O)CC1 (stereo not given)
inactive: growth inhibition [1] -10.8% | growth inhibition [2] -17.2% | viability increase [3] -1.81% | viability [4] 102% | viability [5] 93% | inhibition [6] 2.08% | RAM network inhibition [7] 3.91%

O=C(NC1CCN(C(=O)N2c3ccccc3Sc3ccccc32)CC1)c1ccco1
inactive: growth inhibition [1] -3.83% | growth inhibition [2] -13.8% | viability increase [3] -3.6% | viability [4] 65.1% | viability [5] 59.7% | inhibition [6] -0.48% | RAM network inhibition [7] 4.1%

Clc1ccc(Cc2nnc(-c3ccccc3Br)o2)cc1
inactive: growth inhibition [1] 1.55% | growth inhibition [2] -0.37% | viability increase [3] 4.88% | viability [4] 101% | viability [5] 91.3% | inhibition [6] -0.5% | RAM network inhibition [7] 3.39%

CN(C)CCNC(=O)c1ccc(CS(=O)(=O)c2c(Cl)cccc2Cl)o1
inactive: growth inhibition [1] -2.3% | growth inhibition [2] -9.77% | viability increase [3] -1.24% | viability [4] 99.2% | viability [5] 97.6% | inhibition [6] 2.96% | RAM network inhibition [7] -1.13%

CCN(CC)c1ccc(NC(=O)C2CC3CCC2C3)cc1 (stereo not given)
inactive: growth inhibition [1] -9.15% | growth inhibition [2] -4.45% | viability increase [3] 1.44% | viability [4] 69.6% | viability [5] 80.6% | inhibition [6] 1.14% | RAM network inhibition [7] 6.6%

O=C(NCc1cccnc1)C1CC(=O)N(c2ccc(F)cc2)C1 (stereo not given)
inactive: growth inhibition [1] -18% | growth inhibition [2] -11.7% | viability increase [3] 1.27% | viability [4] 93.8% | viability [5] 101% | inhibition [6] 0.485% | RAM network inhibition [7] 2.83%

COc1ccc(CSc2nncn2N)cc1Br
inactive: growth inhibition [1] 8.95% | growth inhibition [2] 5.08% | viability increase [3] -2.01% | viability [4] 101% | viability [5] 90.8% | inhibition [6] 1.08% | RAM network inhibition [7] 0.88%

CCOc1ccc(C2CC(c3cccc(OC)c3)n3nc(N)nc3N2)cc1 (stereo not given)
inactive: growth inhibition [1] 0.02% | growth inhibition [2] 5.62% | viability increase [3] 0.88% | viability [4] 109% | viability [5] 92.3% | inhibition [6] 0.875% | RAM network inhibition [7] 4.58%

CCCn1c(=S)[nH]c2cc(C(=O)NCC3CCCO3)ccc2c1=O (stereo not given)
inactive: growth inhibition [1] -1.52% | growth inhibition [2] 7.49% | viability increase [3] 0.21% | viability [4] 104% | viability [5] 86.5% | inhibition [6] 1.96% | RAM network inhibition [7] 2.81%

COc1ccc(NC2c3ccccc3C(=O)N2Cc2ccco2)cc1OC (stereo not given)
inactive: growth inhibition [1] 6.53% | growth inhibition [2] 6.86% | viability increase [3] -3.63% | viability [4] 97.5% | viability [5] 89.7% | inhibition [6] 0.985% | RAM network inhibition [7] 3.72%

Cc1ccoc1C(=O)NCc1occc1C(=O)O
inactive: growth inhibition [1] -12.6% | growth inhibition [2] -16.8% | viability increase [3] -3.44% | viability [4] 96.2% | viability [5] 93.1% | inhibition [6] -0.575% | RAM network inhibition [7] 1.58%

Nc1c(NCc2ccccc2F)c(=O)[nH]c(=O)n1Cc1ccccc1
inactive: growth inhibition [1] 0.38% | growth inhibition [2] -8.14% | viability increase [3] -1.53% | viability [4] 106% | viability [5] 100% | inhibition [6] 0.67% | RAM network inhibition [7] 1%

Cc1nn(-c2ccc(Cl)cc2)c2sc(C(=O)N3CCN(C(=O)c4ccco4)CC3)cc12
inactive: growth inhibition [1] -4.13% | growth inhibition [2] -10.7% | viability increase [3] -5.55% | viability [4] 89.3% | viability [5] 82.5% | inhibition [6] 2% | RAM network inhibition [7] 2.13%

CCOC(=O)c1sc(N)nc1-c1ccccc1
inactive: growth inhibition [1] -5.04% | growth inhibition [2] 1.07% | viability increase [3] -2.29% | viability [4] 101% | viability [5] 94.5% | inhibition [6] 2.48% | RAM network inhibition [7] -2.06%

O=C(NC1CCCCCCC1)C1CCC(CNc2c(N3CCCC3)c(=O)c2=O)CC1 (stereo not given)
inactive: growth inhibition [1] -6.82% | growth inhibition [2] 0.64% | viability increase [3] 0.87% | viability [4] 91.6% | viability [5] 96% | inhibition [6] 0.85% | RAM network inhibition [7] 4.83%

Cn1c(=O)oc2cc(S(=O)(=O)N3CCCC(C(=O)Nc4ccc5c(c4)OCCO5)C3)ccc21 (stereo not given)
inactive: growth inhibition [1] -0.19% | growth inhibition [2] -4.89% | viability increase [3] -1.81% | viability [4] 89.5% | viability [5] 90% | inhibition [6] 1.42% | RAM network inhibition [7] 1.66%

CC(=O)Nc1cc2c(cc1C(=O)c1ccccc1)OCCO2
inactive: growth inhibition [1] -3.76% | growth inhibition [2] 7.87% | viability increase [3] -0.99% | viability [4] 95.2% | viability [5] 92.9% | inhibition [6] 1.35% | RAM network inhibition [7] 0.89%

CC(C)n1c(C(O)c2ccc3c(c2)OCO3)nc2ccccc21 (stereo not given)
inactive: growth inhibition [1] -1.25% | growth inhibition [2] 0.5% | viability increase [3] 0.4% | viability [4] 94.8% | viability [5] 90.9% | inhibition [6] 0.905% | RAM network inhibition [7] 2.89%
